Assay results taken from PubChem BioAssay AID624072 (Broad Institute, 2012).
Active and inactive are the calls of the source.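 The calls were made as follows: active = compounds whose fitted curve reaches a 35% growth drop at up to twice the top tested dose; inconclusive = flat curve with a 30 to 70% growth drop, or poor fit; inactive = opposite effect, flat curve, or crossing beyond the limit.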

How the values were obtained:
[1] = tested on: P. aeruginosa PAK mexAB-oprM, EDDHA, OD600 growth, 28 h; test: efflux-deficient P. aeruginosa PAK growth delay, dose response, whole organism, PAK mexAB-OprM mutant, OD600, EDDHA, dry powder, set 3 (AID 624072)
Outline: (§1)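 Buffer or medium: succinate M9 plus 2 µM EDDHA. Test system: P. aeruginosa PAK ΔmexAB-oprM. Times: 28 h at 30 °C.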

[2] = as above; conditions: P. aeruginosa PAK mexAB-oprM, EDDHA, OD600 growth, 28 h; at 100 µM (top of the series)
Outline: as §1

Row | SMILES | AC35 [1] [µM] | activity change, negative = growth inhibition [2]
1 | N#CC(c1cccc(C(F)(F)F)n1)c1ccc(Cl)cc1F (stereo not given) | 4.24 | –
2 | N#CC(c1ccc(F)cc1)c1cccc(C(F)(F)F)n1 (stereo not given) | 3 | –
3 | N#CC(c1ccc(Cl)cc1)c1ncccc1Cl (stereo not given) | 6.94 | –
4 | COCCNC(C#N)c1ccc(Cl)cc1 (stereo not given) | – | -9.68% (inactive)
5 | N#CC(c1ccc(Cl)cc1)c1cccc(C(F)(F)F)n1 (stereo not given) | 3.92 | –
6 | COCCC(C#N)c1ccc(F)cc1 (stereo not given) | 98.3 | –
7 | CCCCC(c1ccc(Cl)cc1)c1nn[nH]n1 (stereo not given) | 97.2 | –
8 | N#CC(c1cccc(Cl)n1)c1ccc(Cl)cc1F (stereo not given) | 6.02 | –
9 | N#CC(c1ccc(Cl)cc1)c1cccc(Cl)n1 (stereo not given) | 5.35 | –
10 | N#CC(c1ccc(Cl)cc1)c1ccc(Cl)cn1 (stereo not given) | 9.77 | –
